The values that follow come from PubChem BioAssay.

Active and inactive are the calls of the source.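 How the source made its calls, unless noted: active means viability at or under a set limit in both replicates, limit being median viability minus 3 SD (cut at about 48% in these data, passing the limit was not always enough); inconclusive means at or under the limit in just one replicate; inactive means at or above the limit in both replicates.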

The nature of test [1]: HUVEC growth inhibition – cell-based, human, primary screen (AID 575;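 active means viability at or below 30% in both replicate assays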;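 further: 100% = median of untreated cell wells with 0.1% DMSO on each plate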). To be noted: HUVEC proliferation, CellTiter-Glo luminescence, 72 h; at 10 µM; stronger effect = lower value. The method in brief: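 Assay system: Primary human umbilical vein endothelial cells | Quantity: 1250 cells per well | Medium: Supplemented EBM, 2% fetal bovine serum | Detection: CellTiter-Glo luminescence measuring cellular ATP | Read-out: % viability vs DMSO wells | Plate: Collagen-coated 384-well format | Times: 72 h exposure, 37 °C, 5% CO2, 30 min RT equilibration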

A short description of test [2]: growth inhibitors of H69AR lung tumor, primary screen, human, duplicate replicates (AID 580).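 Further: 100% = mean luminescence of untreated wells and 0% = no signal.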 To be noted: H69AR lung tumor cells viability, ATP luminescence, 72 h; at 10 µM; stronger effect = lower value.
A short description of test [3]: reversal of MRP1-mediated doxorubicin resistance, pilot screen, H69AR cells, doxorubicin co-treatment (AID 601;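 active means viability loss from added drug above about 55%, and viability with drug at most 40%, in both replicates, limit read from the data, passing the limit was not always enough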). As to conditions: CellTiter-Glo, 72 h, at 10 µM; for differential viability (reversal): stronger effect = higher value.
Test [4] in a line: 384-well plate pilot, post-Golgi transport modulator project, inhibition of yeast transport mutant growth (AID 636; in the data active means inhibition above about 31%). To be noted: absorbance 615 nm, about 18 h, stronger effect = higher value.
The nature of test [5]: growth suppression of yeast trafficking mutant, preliminary HTS, modulators of trafficking downstream of Golgi apparatus project, 1536-format plate, OD 615 nm (AID 637; in the data active means inhibition above about 30%). As to conditions: yeast transport mutant growth, absorbance 615 nm, 18 h; stronger effect = higher value.
Where [6] appears, read: H69AR cells + 2 uM doxorubicin, measured here: viability with 2 uM doxorubicin, stronger effect = lower value.
The mark [7] stands for this setting: H69AR cells, compound alone cytotoxicity.

For `CCOC(=O)c1c(COC(=O)c2ccco2)nc2ccccc2[n+]1[O-]`, the viability (as a rule, a read-out of living cells in per cent, often relative to untreated cells) in test [1] was 90.3% (inactive); in test [2], 87.2% (inactive); in test [3] (setting [6]) it was 84.6%; in test [3] (setting [7]), 87.2%. In addition, in test [3] (H69AR cells + 2 uM doxorubicin), the differential viability (reversal) was 2.55% (inactive). Also, the results for the inhibition in test [4] and in test [5] were -5.73% (inactive) and 3.97% (inactive), respectively.
`O=C(NCc1nc2ccccc2[nH]1)c1ccco1`: the viability in test [1] was 106% (inactive); in test [2] it was 90.7% (inactive); in test [3] (setting [6]), 83.7%; in test [3] (setting [7]), 90.7%. Also, the differential viability (reversal) in test [3] (H69AR cells + 2 uM doxorubicin) was 7.09% (inactive). The inhibition (in general, the change of the read-out against control, counted positive when it falls) in test [4] was -4.13% (inactive); in test [5] it was -1.9% (inactive).
With `c1ccc2[nH]c(CSc3nnc(-c4ccncc4)o3)nc2c1`, the viability in test [1] is 104% (inactive); in test [2] it was 90.9% (inactive); in test [3] (setting [6]), 96.7%; in test [3] (setting [7]) it was 90.9%. Besides, the differential viability (reversal) in test [3] (H69AR cells + 2 uM doxorubicin) is -5.82% (inactive). The figures for the inhibition in test [4] and in test [5] were -2.24% (inactive) and 2.06% (inactive), respectively.
Regarding `COc1ccc(C2(C(=O)Nc3cc(C)on3)CCOCC2)cc1`, the viability in test [1] is 98% (inactive); in test [2], 88.1% (inactive); in test [3] (setting [6]) it was 86.9%; in test [3] (setting [7]) it was 88.1%. Also, the differential viability (reversal) in test [3] (H69AR cells + 2 uM doxorubicin) was 1.2% (inactive). Also, the inhibition in test [4] is -5.87% (inactive); in test [5] it was 10.8% (inactive).
On to `CN(c1cccc(NS(=O)(=O)c2cccs2)c1)S(C)(=O)=O`, for which the viability is 95.5% (inactive) in test [1], 86.8% (inactive) in test [2], 84.7% in test [3] (setting [6]) and 86.8% in test [3] (setting [7]). Moreover, the differential viability (reversal) in test [3] (H69AR cells + 2 uM doxorubicin) is 2.12% (inactive). The inhibition is -0.13% (inactive) in test [4] and 18.1% (inactive) in test [5].
As to `CN(C)CCSc1nnc2sc3ccccc3n12`, the viability in test [1] was 94.2% (inactive); in test [2], 92.8% (inactive); in test [3] (setting [6]), 93.7%; in test [3] (setting [7]) it was 92.8%. In addition, in test [3] (H69AR cells + 2 uM doxorubicin), the differential viability (reversal) is -0.905% (inactive). For the same compound, the inhibition in test [4] was -5.92% (inactive); in test [5] it was -5.08% (inactive).
As for `Cc1csc(NC(=O)c2cccc(S(=O)(=O)N3CCCCC3)c2)n1`, the viability in test [1] was 70.6% (inactive); in test [2] it was 87.5% (inactive); in test [3] (setting [6]), 91.5%; in test [3] (setting [7]) it was 87.5%. In test [3] (H69AR cells + 2 uM doxorubicin), the differential viability (reversal) was -3.96% (inactive). Also, the inhibition in test [4] is -3.51% (inactive); in test [5], -9.05% (inactive).
`O=C(NCc1ccco1)c1cccc(-c2nnc(-c3ccccc3)o2)c1`: the viability in test [1] is 59.4% (inactive); in test [2] it was 85.8% (inactive); in test [3] (setting [6]) it was 80.3%; in test [3] (setting [7]) it was 85.8%. In test [3] (H69AR cells + 2 uM doxorubicin), the differential viability (reversal) was 5.49% (inactive). The inhibition is -4.8% (inactive) in test [4] and 2.86% (inactive) in test [5].
On to `CCSc1ccccc1C(=O)NCc1ccc(S(N)(=O)=O)cc1`, for which the viability in test [1] is 99.2% (inactive); in test [2], 93.7% (inactive); in test [3] (setting [6]), 87.5%; in test [3] (setting [7]), 93.7%. Further, the differential viability (reversal) in test [3] (H69AR cells + 2 uM doxorubicin) is 6.25% (inactive). Also, the inhibition in test [4] is -5.2% (inactive); in test [5], -1.27% (inactive).
`COc1ccccc1CNC(=O)C1CCN(S(=O)(=O)N2CCCCC2)CC1`: the viability in test [1] was 83.4% (inactive); in test [2], 81.7% (inactive); in test [3] (setting [6]), 80.2%; in test [3] (setting [7]) it was 81.7%. Besides, the differential viability (reversal) in test [3] (H69AR cells + 2 uM doxorubicin) is 1.51% (inactive). The values for the inhibition in test [4] and in test [5] were -1.97% (inactive) and 3.81% (inactive), respectively.
As to `CCN(CC(=O)O)S(=O)(=O)c1cc(Cl)ccc1Cl`, the viability was 96.5% (inactive) in test [1], 90.9% (inactive) in test [2], 92% in test [3] (setting [6]) and 90.9% in test [3] (setting [7]). Further, in test [3] (H69AR cells + 2 uM doxorubicin), the differential viability (reversal) is -1.08% (inactive). Besides, the inhibition in test [4] is -7.2% (inactive); in test [5] it was -1.75% (inactive).
As for `CCc1c(C)nc(N2CCN(Cc3ccccc3)CC2)[nH]c1=O`, the viability in test [1] was 115% (inactive); in test [2], 103% (inactive); in test [3] (setting [6]), 84.6%; in test [3] (setting [7]), 103%. Further, the differential viability (reversal) in test [3] (H69AR cells + 2 uM doxorubicin) is 18.8% (inactive). In addition, the inhibition in test [4] is -0.53% (inactive); in test [5], 0.32% (inactive).
Regarding `FC(F)(F)c1cc(-c2ccco2)nc(-n2nnc3ccccc32)n1`, the viability in test [1] was 59.5% (inactive); in test [2], 79.8% (inactive); in test [3] (setting [6]) it was 78.3%; in test [3] (setting [7]), 79.8%. The differential viability (reversal) in test [3] (H69AR cells + 2 uM doxorubicin) is 1.45% (inactive). For the same compound, the inhibition is -0.91% (inactive) in test [4] and 0.32% (inactive) in test [5].
On to `O=C1CC(C(=O)Nc2ccccc2)C2(CCCC2)O1` (stereo not drawn), for which the viability was 98.4% (inactive) in test [1], 93.9% (inactive) in test [2], 90.8% in test [3] (setting [6]) and 93.9% in test [3] (setting [7]). Also, the differential viability (reversal) in test [3] (H69AR cells + 2 uM doxorubicin) was 3.1% (inactive). Further, the inhibition is -2.6% (inactive) in test [4] and -2.38% (inactive) in test [5].
Regarding `O=C(CCCN1C(=O)c2ccccc2C1=O)NCc1cccnc1`, the viability in test [1] is 95.9% (inactive); in test [2], 94.2% (inactive); in test [3] (setting [6]), 91.3%; in test [3] (setting [7]) it was 94.2%. The differential viability (reversal) in test [3] (H69AR cells + 2 uM doxorubicin) was 2.95% (inactive). In addition, the inhibition in test [4] was -2.13% (inactive); in test [5], -3.49% (inactive).
Take `COc1ccc(N2C(=O)CC(N3CCN(S(=O)(=O)c4c(F)cccc4F)CC3)C2=O)cc1OC` (stereo not drawn): the viability in test [1] is 107% (inactive); in test [2], 103% (inactive); in test [3] (setting [6]), 94.3%; in test [3] (setting [7]), 103%. The differential viability (reversal) in test [3] (H69AR cells + 2 uM doxorubicin) is 8.42% (inactive). Further, the values for the inhibition in test [4] and in test [5] were -2.34% (inactive) and -6.35% (inactive), respectively.
`COc1ccc(C(F)(F)F)cc1NC(=O)c1nc2nc(C)cc(C(F)F)n2n1`: the viability is 94% (inactive) in test [1], 79.9% (inactive) in test [2], 83.7% in test [3] (setting [6]) and 79.9% in test [3] (setting [7]). Besides, the differential viability (reversal) in test [3] (H69AR cells + 2 uM doxorubicin) was -3.77% (inactive). In addition, the inhibition in test [4] is -1.56% (inactive); in test [5] it was -0.16% (inactive).
Regarding `CC1(C)CC(=O)c2cc(OCC(=O)N3CCN(c4ccccc4F)CC3)ccc2O1`, the viability was 99.1% (inactive) in test [1], 91.8% (inactive) in test [2], 88.9% in test [3] (setting [6]) and 91.8% in test [3] (setting [7]). Besides, in test [3] (H69AR cells + 2 uM doxorubicin), the differential viability (reversal) is 2.9% (inactive). Moreover, the values for the inhibition in test [4] and in test [5] were -0.13% (inactive) and 2.06% (inactive), respectively.
As to `Cc1ccc(S(=O)(=O)NCCc2ccncc2)cc1`, the viability in test [1] was 95.4% (inactive); in test [2], 110% (inactive); in test [3] (setting [6]) it was 100%; in test [3] (setting [7]), 110%. For the same compound, in test [3] (H69AR cells + 2 uM doxorubicin), the differential viability (reversal) was 10.4% (inactive). Further, the inhibition in test [4] is -2.47% (inactive); in test [5], -0.16% (inactive).
